# Assay results from ChEMBL document CHEMBL1811866, “Design, synthesis, and biological evaluation of abiotic, non-lactone modulators of LuxR-type quorum sensing” (Bioorg Med Chem, 2011).
# What was measured:
# Format in all cases: functional
# [1] = target: T1, Transcriptional activator protein LasR (Pseudomonas aeruginosa (strain ATCC 15692 / PAO1 / 1C / PRS 101 / LMG12228)) (UniProt P25084); assay: Agonist activity at Pseudomonas aeruginosa PAO1 MW1 (pUM15) LasR assessed as activation of quorum sensing at 10 uM relative to N-(3-oxo)-dodecanoyl HL
# T1 sequence (whole entry): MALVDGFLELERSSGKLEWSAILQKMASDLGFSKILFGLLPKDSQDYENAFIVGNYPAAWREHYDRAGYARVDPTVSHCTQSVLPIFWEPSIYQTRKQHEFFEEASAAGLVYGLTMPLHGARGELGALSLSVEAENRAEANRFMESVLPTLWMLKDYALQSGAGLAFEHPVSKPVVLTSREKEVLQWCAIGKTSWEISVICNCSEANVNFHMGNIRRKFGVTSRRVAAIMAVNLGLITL
# Method in brief: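 P. aeruginosa PAO1 MW1 grown overnight at 30 °C in LB/MOPS pH 7 with carbenicillin (300 µg/mL). Subcultured 1:10 at 37 °C to OD 0.25–0.30 and plated with compound only, no native ligand. Incubated with shaking at 37 °C for 8 h. OD and fluorescence then read.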
# [2] = target: T1, Transcriptional activator protein LasR (Pseudomonas aeruginosa (strain ATCC 15692 / PAO1 / 1C / PRS 101 / LMG12228)); assay: Antagonist activity at Pseudomonas aeruginosa PAO1 MW1 (pUM15) LasR assessed as inhibition of N-(3-oxo)-dodecanoyl HL-induced quorum sensing activation at 10 uM relative to untreated control
# Method in brief: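 P. aeruginosa PAO1 MW1 colony grown overnight at 30 °C in LB with MOPS at pH 7 plus carbenicillin (300 µg/mL). Diluted 1:10 and shaken at 37 °C to OD 0.25–0.30. OdDHL added to the subculture at 1 μM final, then plated with test compound. Plates shaken at 37 °C for 8 h, then optical density and fluorescence read.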
# [3] = system: Escherichia coli DH5[alpha]; assay: Agonist activity at Escherichia coli DH5alpha (pJN105L + pSC11) LasR assessed as activation of quorum sensing at 10 uM relative to N-(3-oxo)-dodecanoyl HL
# [4] = target: T2, Transcriptional activator protein LuxR (Aliivibrio fischeri) (UniProt P12746); assay: Antagonist activity at Vibrio fischeri ESI 114 (delta-LuxI) LuxR assessed as inhibition of OHHL-induced quorum sensing activation at 10 uM relative to untreated control
# T2 sequence (whole entry): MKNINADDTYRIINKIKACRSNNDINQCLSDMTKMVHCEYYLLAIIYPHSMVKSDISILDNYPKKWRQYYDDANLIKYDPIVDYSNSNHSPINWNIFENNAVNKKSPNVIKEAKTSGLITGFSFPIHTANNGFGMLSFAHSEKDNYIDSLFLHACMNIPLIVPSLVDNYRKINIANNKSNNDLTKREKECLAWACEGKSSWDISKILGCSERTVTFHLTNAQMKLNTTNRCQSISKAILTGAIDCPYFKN
# Method in brief: (§1)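 LuxR reporter in V. fischeri ESI 114 (Δ-LuxI), compounds screened at 10 μM in triplicate. For inhibition, cells challenged with 2 μM OHHL. Agonism normalized to native ligand at 100 μM. Negative controls with no ligand subtracted as background.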
# [5] = target: T2, Transcriptional activator protein LuxR (Aliivibrio fischeri); assay: Agonist activity at Vibrio fischeri ESI 114 (delta-LuxI) LuxR assessed as activation of quorum sensing at 10 uM relative to OHHL; method in brief: as §1
# [6] = system: Escherichia coli DH5[alpha]; assay: Antagonist activity at Escherichia coli DH5alpha (pJN105L + pSC11) LasR assessed as inhibition of N-(3-oxo)-dodecanoyl HL-induced quorum sensing activation at 10 uM relative to untreated control
# [7] = target: T3, Transcriptional activator protein TraR (Agrobacterium tumefaciens) (UniProt P33905); assay: Agonist activity at Agrobacterium tumefaciens WCF (pCF372) TraR assessed as activation of quorum sensing at 10 uM relative to OOHL
# T3 sequence (whole entry): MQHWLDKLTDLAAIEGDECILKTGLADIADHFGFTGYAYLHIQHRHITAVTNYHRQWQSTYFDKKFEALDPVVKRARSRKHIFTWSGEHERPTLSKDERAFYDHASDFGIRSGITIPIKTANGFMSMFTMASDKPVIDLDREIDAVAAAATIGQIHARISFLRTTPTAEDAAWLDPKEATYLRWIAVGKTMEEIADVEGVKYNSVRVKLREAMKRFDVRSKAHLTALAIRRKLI
# [8] = target: T3, Transcriptional activator protein TraR (Agrobacterium tumefaciens); assay: Antagonist activity at Agrobacterium tumefaciens WCF (pCF372) TraR assessed as inhibition of OOHL-induced quorum sensing activation at 10 uM relative to untreated control
SMILES,Activity [1] [%],inhibition [2] [%],inhibition [4] [%],Activity [5] [%],Activity [7] [%],inhibition [8] [%],Activity [3] [%],inhibition [6] [%]
CCCCCCCCCC(=O)CC(=O)NC1CCCC1,54,-1,89,4,-1,-3,84,
CCCCCCCCCC(=O)CC(=O)NCC(=O)OCC,12,11,,8,2,-3,51,
CCCCCCCCCC(=O)CC(=O)NCc1ccc(F)cc1,0,13,,1,0,,0,13
CCCCCCCCCC(=O)CC(=O)Nc1cc(-c2ccc(Cl)cc2)nn1C,0,0,2,3,-2,,0,0
CCCCCCCCCC(=O)CC(=O)NCc1ccco1,0,26,-4,4,-1,1,0,0
CCCCCCCCCC(=O)CC(=O)N[C@@H](C)C(=O)OC,0,23,24,4,0,-4,2,-4
CCCCCCCCCC(=O)CC(=O)NCc1cccc([N+](=O)[O-])c1,0,17,44,2,0,-6,0,41
CCCCCCCCCC(=O)CC(=O)NCCC1=CCCCC1,4,-7,35,3,-1,,0,10
CCCCCCCCCC(=O)CC(=O)NCc1ccc(OC)c(OC)c1,0,9,,1,0,-10,1,13
CCCCCCCCCC(=O)CC(=O)NCc1cc(F)cc(F)c1,0,16,,3,-1,-10,0,22
CCCCCCCCCC(=O)CC(=O)NCc1c(F)cccc1F,0,5,,5,-1,,1,13
CCCCCCCCCC(=O)CC(=O)NCc1ccccc1F,0,13,,2,-1,,0,38
CCOC(=O)CNC(=O)CCc1cccc(I)c1,0,,89,0,,,0,38
CCCCCCCCCC(=O)CC(=O)NCc1ccc(OC)cc1,1,38,15,2,0,-8,73,

# Continued, in another order:
Activity [1] [%],inhibition [2] [%],inhibition [4] [%],Activity [5] [%],Activity [7] [%],inhibition [8] [%],SMILES,Activity [3] [%],inhibition [6] [%]
0,-5,14,0,,,CCOC(=O)CNC(=O)CCc1ccc(Cl)cc1,0,38
0,5,7,1,0,-4,CCCCCCCCCC(=O)CC(=O)NCCc1ccccc1,0,-4
0,8,,6,-1,-6,CCCCCCCCCC(=O)CC(=O)NCCC(c1ccccc1)c1ccccc1,0,17
0,-6,40,0,,,CCOC(=O)CNC(=O)CCc1ccc(OC)cc1,0,36
0,,19,0,,,CCOC(=O)CNC(=O)Cc1cccc([N+](=O)[O-])c1,93,41
0,1,19,0,,,O=C(Cc1ccccc1)NC1CCCC1,0,11
0,12,1,0,,,O=C(Cc1ccc(Br)cc1)Nc1ccccc1,3,20
1,,17,5,,,O=C(Cc1ccc(-c2ccccc2)cc1)NC1CCCC1,0,4
0,-5,62,33,,,O=C(Cc1cccc([N+](=O)[O-])c1)NC1CCCC1,0,29
0,5,2,7,,,CCCCCCCCCC(=O)Nc1ccccc1,3,20
2,-10,25,4,,,O=C(CCCc1c[nH]c2ccccc12)NC1CCCC1,0,20
0,,35,0,,,O=C(Cc1ccc(Br)cc1)NC1CCCC1,0,11
0,-1,18,3,,,COc1ccc(CC(=O)NC2CCCC2)cc1,6,24
0,-10,15,0,,,CCOC(=O)CNC(=O)Cc1ccccc1,0,38
1,0,0,0,,,O=C(Cc1cccc([N+](=O)[O-])c1)Nc1ccccc1,0,12
0,,14,0,,,CCOC(=O)CNC(=O)Cc1ccc(Br)cc1,0,33
1,29,12,2,1,,CCCCCCCCCC(=O)CC(=O)Nc1ccccc1,3,54
0,,43,0,,,CCOC(=O)CNC(=O)Cc1ccc(SC(F)(F)F)cc1,0,33
